Measurements published in article PMC3016465 (Proteins, 2011).
“Also recorded” adds a separate entry of the source.

What was measured:
N2a cells = experiment: MTT cytotoxicity assay; type: cell-based; conditions: oligomeric peptide, one day after addition
[1] = Atomic force microscopy of oligomers; type: physicochemical
[2] = Circular dichroism of spin-labeled apoE; type: physicochemical; conditions: spin-labeled W264C apoE4 vs wt apoE4; Supplementary Material
AβO = experiment: EPR of position 264 spin-labeled apoE with HDL or VLDL, with or without AβO; type: binding; conditions: for EPR response to AβO in presence of HDL / VLDL: apoE 30 μM, HDL or VLDL 850 mg/dL, oligomeric Aβ(1-40) 100 μM, one hour at 37 °C; for EPR response to HDL / VLDL without AβO: apoE spin-labeled at 264, HDL or VLDL, Supplemental Figure S2
Summary of the method: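 Human apoE isoforms (Cys at 264) expressed in E. coli BL21(DE3)AI, purified from inclusion bodies in 8 M urea, labeled with MTS-SL and refolded into PBS pH 7.4. HDL or VLDL came from postprandial human plasma by ultracentrifugation. […] Samples were incubated, then run as X-band EPR (loop-gap resonator, sealed quartz capillary), with vehicle controls.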

Aβ^(26TOAC) = experiment: EPR of Aβ^; type: binding; conditions: apoE 30 μM; 40 μM Aβ (1 part Aβ^(26TOAC) to 3 parts native Aβ(1-40)), scanned immediately after introduction into aqueous buffer
VLDL and HDL = conditions: ref [10]; cited from earlier work
Aβ fibrils = conditions: in vitro; ref [19]; cited from earlier work
Aβ = conditions: cited from earlier work
[3] = test system: neuronal death / neurite outgrowth; conditions: independent of Aβ; ref [15]; cited from earlier work

Aβ(1-40): native Aβ(1-40) peptide (Bachem Cat # 1194.0001)
cell death (N2a cells): 60-75%

AβO: soluble Aβ oligomer
time to formation of fibrillar aggregates after spotting ([1]; AFM, AβO 50 μM, on mica surface): ≤ 1 min
average volume of initial AβO species ([1]; AFM, set of 11, assuming simple spherical particle): 203 ± 26 nm^3
upper limit of oligomer size ([1]; efficient packing of the peptide in the particle is unlikely): ≤ 30 -mer
protein mass of AβO particle ([1]; estimated from AFM volume, if packed similar to a globular protein): ~ 160 kD

apoE4: h_apoE4 protein containing the W264->Cys (apoE4-W264C) substitution
CD analysis of spin-labeled protein [2]: indistinguishable from wt apoE4
EPR response to AβO in presence of HDL / VLDL (AβO): slightly stronger binding effect of apoE4 to AβO in the presence of VLDL than HDL
EPR response to HDL / VLDL without AβO (AβO): shows little change with HDL, and a slight increase in amplitude with VLDL
effect of apoE on the Aβ^(26TOAC) EPR spectrum (Aβ^(26TOAC)): produces a spectrum that is identical to TOAC-labeled sample added to PBS alone; also recorded: had no significant effect on the Aβ^(26TOAC) spectrum
lipoprotein preference (VLDL and HDL): preference of E4 to bind VLDL over HDL
stimulation of Aβ fibril assembly (Aβ fibrils): in vitro assembly of Aβ fibrils is stimulated by apoE, and more so by the E4 isoform
association with Aβ, SDS-resistant apoE-Aβ on gels (Aβ; in vitro, ref [13]): higher apoE4 association in vitro
affinity of lipid-free apoE4 for Aβ vs apoE3 (Aβ; lipid-free apoE, ref [14],[19]): binds Aβ with a higher affinity than apoE3 and promotes fibrillization of Aβ
neuronal death [3]: induces neuronal death and forms large fibril-like assemblies

E3-like protein: apoE3-like protein: R112->S mutation in the apoE4-W264C template
EPR response to AβO in presence of HDL / VLDL (AβO): the influence of AβO on the E3-like protein is clearly greater in the presence of HDL
EPR response to HDL / VLDL without AβO (AβO): becomes more ordered; where the spectra of spin-labeled 264 are similarly broadened by HDL and VLDL
effect of apoE on the Aβ^(26TOAC) EPR spectrum (Aβ^(26TOAC)): Only the E3-like protein induces a broadening of the Aβ^(26TOAC) spectra
propensity to form SDS-resistant complex with Aβ (Aβ; E3-like mutant (Cys112→Ser) relative to apoE4, ref [29]): higher (relative to apoE4) propensity to form an SDS-resistant complex with Aβ
